Tests used:
Assay type in all cases: ADME, organism-based
Design in all cases: dose 10 mg/kg
[1] = Volume of distribution in mouse at 10 mg/kg; conditions: in vivo, read-out: Vdss
Summary of the method: (§1)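 Mice (n = 3) dosed at 10 mg/kg in 50% PEG400/50% water; pharmacokinetic parameters given as mean ± deviation.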

[2] = Clearance in mouse at 10 mg/kg; conditions: in vivo; summary of the method: as §1
[3] = Mean residence time in mouse at 10 mg/kg; conditions: in vivo; summary of the method: as §1
[4] = Half life in mouse at 10 mg/kg; conditions: in vivo; summary of the method: as §1

Vd [1]: 5.9 L/kg | clearance [2]: 16 mL/min/kg | MRT [3]: 6.5 h | half-life [4]: 4.5 h
Compound: Cc1ccc(C(=O)N(CCCN)C(c2nn3c(Cl)ccc3c(=O)n2Cc2ccccc2)C2CC2)cc1 (centres undefined)

Source: ChEMBL document CHEMBL1146041, “Synthesis and SAR of pyrrolotriazine-4-one based Eg5 inhibitors” (Bioorg Med Chem Lett, 2006)
